We go through 32 compounds from ChEMBL document CHEMBL2311465, “Synthesis of novel naphthoquinone aliphatic amides and esters and their anticancer evaluation” (Eur J Med Chem, 2013).

The subject of one assay is KB. Briefly: Cytotoxicity against human KB cells after 3 days by resazurin microplate assay. The assay is classed as functional, cell-based. Conditions: 72 h. An outline of the steps: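 KB cells (ATCC CCL-17) harvested in log phase and diluted to 7 × 10^4 cells/mL, then added to samples diluted in 0.5% DMSO. Incubated 3 days at 37 °C, 5% CO2, then resazurin added and plates held 4 h at 37 °C. Fluorescence read at ex 530/em 590 nm. IC50 fitted from 6 two-fold serial concentrations; six replicate experiments.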
For orientation: Resazurin is reduced to fluorescent resorufin, in cell work by metabolically active cells.

The next assay deals with Vero. Briefly: Cytotoxicity against african geen monkey Vero cells after 4 days by GFP reporter assay. Format: cell-based, Chlorocebus sabaeus. Conditions: for pIC50: Chlorocebus sabaeus, Vero, 96 h, read-out: IC50; for IC50: vero. The essentials:
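Vero cells (GFP-expressing, grown with geneticin at 37 °C, 5% CO2) added to test compounds diluted in 0.5% DMSO and incubated 4 days at 37 °C, 5% CO2. Bottom-read fluorescence at ex 485/em 535 nm; day-0 background subtracted from the day-4 signal. Typical values from six replicate experiments.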

The target of assay [1] is DNA topoisomerase 2-alpha (Homo sapiens) (UniProt P11388). Briefly: Inhibition of human topoisomerase 2-alpha-mediated decatenation of kinetoplast DNA at 50 uM after 1 hr by agarose gel electrophoretic analysis. An outline of the steps:
(§1)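 kDNA (60 ng) incubated with 2 units of human TopoIIα, with or without compound, for 1 h at 37 °C. Buffer: 50 mM Tris-Cl pH 8.0, 150 mM NaCl, 10 mM MgCl2, 0.5 mM dithiothreitol, 2 mM ATP. Decatenation judged by presence or absence of enzyme activity.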

For assay [2] the target is unchanged. Briefly: Inhibition of human topoisomerase 2-alpha-mediated decatenation of kinetoplast DNA at 10 to 20 uM after 1 hr by agarose gel electrophoretic analysis. An outline of the steps: as §1
For assay [3] the target is unchanged. Briefly: Inhibition of human topoisomerase 2-alpha-mediated decatenation of kinetoplast DNA at 5 uM after 1 hr by agarose gel electrophoretic analysis. The essentials:
as §1

pIC50: −log10 of the molar value. Activity calls are given as the source filed them. No cut-off for these calls is given here.

Chain of DNA topoisomerase 2-alpha (Homo sapiens) (P11388 whole entry): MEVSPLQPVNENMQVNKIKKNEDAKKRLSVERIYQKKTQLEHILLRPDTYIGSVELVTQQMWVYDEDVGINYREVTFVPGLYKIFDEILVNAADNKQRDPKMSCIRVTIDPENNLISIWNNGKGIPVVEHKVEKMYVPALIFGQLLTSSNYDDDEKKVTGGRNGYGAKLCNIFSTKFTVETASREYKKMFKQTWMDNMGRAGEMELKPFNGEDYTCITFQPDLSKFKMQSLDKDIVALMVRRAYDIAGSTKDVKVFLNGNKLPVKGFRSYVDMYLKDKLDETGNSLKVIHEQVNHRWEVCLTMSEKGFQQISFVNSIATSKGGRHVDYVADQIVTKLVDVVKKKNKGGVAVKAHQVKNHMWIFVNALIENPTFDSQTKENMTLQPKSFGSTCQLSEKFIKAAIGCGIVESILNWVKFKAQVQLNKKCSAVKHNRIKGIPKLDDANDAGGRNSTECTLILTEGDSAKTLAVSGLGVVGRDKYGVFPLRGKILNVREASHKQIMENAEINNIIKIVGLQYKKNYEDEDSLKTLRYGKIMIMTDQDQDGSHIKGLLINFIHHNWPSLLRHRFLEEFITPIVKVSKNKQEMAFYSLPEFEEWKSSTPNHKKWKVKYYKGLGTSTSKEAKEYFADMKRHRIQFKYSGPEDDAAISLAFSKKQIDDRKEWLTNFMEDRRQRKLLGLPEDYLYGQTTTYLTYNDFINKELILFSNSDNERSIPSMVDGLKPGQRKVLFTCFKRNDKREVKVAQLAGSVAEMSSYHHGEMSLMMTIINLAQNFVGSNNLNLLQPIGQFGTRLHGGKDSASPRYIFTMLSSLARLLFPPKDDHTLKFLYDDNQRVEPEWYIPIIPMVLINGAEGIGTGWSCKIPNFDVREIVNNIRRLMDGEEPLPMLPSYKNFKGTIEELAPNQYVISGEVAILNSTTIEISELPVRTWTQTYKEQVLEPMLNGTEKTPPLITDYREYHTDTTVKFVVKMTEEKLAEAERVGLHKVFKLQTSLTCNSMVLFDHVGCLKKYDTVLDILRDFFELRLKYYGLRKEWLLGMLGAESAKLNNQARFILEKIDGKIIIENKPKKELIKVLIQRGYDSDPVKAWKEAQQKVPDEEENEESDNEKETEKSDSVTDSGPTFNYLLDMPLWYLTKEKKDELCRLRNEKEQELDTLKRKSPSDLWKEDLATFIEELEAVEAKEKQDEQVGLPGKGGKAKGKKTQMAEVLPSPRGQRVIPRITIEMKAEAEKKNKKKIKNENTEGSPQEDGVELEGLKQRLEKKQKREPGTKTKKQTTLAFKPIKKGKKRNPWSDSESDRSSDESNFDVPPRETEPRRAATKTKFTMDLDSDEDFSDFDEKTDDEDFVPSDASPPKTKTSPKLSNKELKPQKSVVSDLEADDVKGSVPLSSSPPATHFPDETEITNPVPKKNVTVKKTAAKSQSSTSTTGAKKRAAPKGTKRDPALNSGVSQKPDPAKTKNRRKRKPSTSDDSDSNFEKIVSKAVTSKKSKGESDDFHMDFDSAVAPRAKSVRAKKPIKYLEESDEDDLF

Broadly, the pIC50 is −log10 of the IC50, conventionally taken in molar units. In the case of `CCCCCCCCCC(=O)OCC(C)(C)CC1=C(O)C(=O)c2ccccc2C1=O`, the pIC50 in the assay on KB was 4.26.
Consider `CCCCCCC(C)C(=O)NCC(C)(C)CC1=C(O)C(=O)c2ccccc2C1=O` (configuration not stated), for which the figures for the pIC50 in the assay with Vero and with KB were 4.81 and 4.62, respectively.
Turning to `CCC(C)C(=O)NCC(C)(C)CC1=C(O)C(=O)c2ccccc2C1=O` (configuration not stated), the IC50 entry in the assay on Vero was “Non-toxic”. This compound showed a pIC50 in the assay with KB of 3.99.
For the compound `CCCCCC(=O)OCC(C)(C)CC1=C(O)C(=O)c2ccccc2C1=O`, the pIC50 in the assay with KB was 4.39.
Consider `CCCC(C)C(=O)NCC(C)(C)CC1=C(O)C(=O)c2ccccc2C1=O` (configuration not stated), for which the inhibition entry in assay [1] is “Active”. The pIC50 is 4.32 with Vero and 4.33 in the assay with KB.
On to `CCCCCCCCC(=O)NCC(C)(C)CC1=C(O)C(=O)c2ccccc2C1=O`, for which the pIC50 was 4.78 with Vero and 4.71 in the assay on KB.
Consider `CCC(=O)OCC(C)(C)CC1=C(O)C(=O)c2ccccc2C1=O`, for which the negative-log IC50 (pIC50) in the assay with KB was 4.07.
Regarding `CCCCCCCCCCCCCCCCCC(=O)NCC(C)(C)CC1=C(O)C(=O)c2ccccc2C1=O`, the pIC50 in the assay on Vero was 5.24; in the assay on KB, 5.20.
Consider `CCCCCCCCCC(=O)NCC(C)(C)CC1=C(O)C(=O)c2ccccc2C1=O`, for which the pIC50 was 4.82 with Vero and 4.73 in the assay with KB.
`CCCCCCCCCCC(=O)OCC(C)(C)CC1=C(O)C(=O)c2ccccc2C1=O` had a pIC50 in the assay with KB of 4.26.
With `CC(C)C(=O)NCC(C)(C)CC1=C(O)C(=O)c2ccccc2C1=O`, in the assay with Vero, the IC50 result is “Non-toxic”. The pIC50 in the assay with KB is 4.02.
In the case of `CCCCCC(=O)NCC(C)(C)CC1=C(O)C(=O)c2ccccc2C1=O`, the pIC50 was 4.33 in the assay with Vero and 4.40 with KB.
The compound `CCCCC(=O)OCC(C)(C)CC1=C(O)C(=O)c2ccccc2C1=O` had a pIC50 with KB of 4.56.
Still for that read-out and setting: with `CCCCCCCCC(=O)OCC(C)(C)CC1=C(O)C(=O)c2ccccc2C1=O` the figure was 4.41; with `CCCCCCCC(=O)OCC(C)(C)CC1=C(O)C(=O)c2ccccc2C1=O`, 4.42; with `CCCCCCC(=O)OCC(C)(C)CC1=C(O)C(=O)c2ccccc2C1=O`, 4.84.
Consider `COc1cccc2c1C(=O)c1c(O)c3c(c(O)c1C2=O)C[C@@](O)(C(=O)CO)C[C@@H]3O[C@H]1C[C@H](N)[C@H](O)[C@H](C)O1` [DOXORUBICIN], for which the pIC50 in the assay with KB was 6.02.
Compound `CCCCCCCCCCCC(=O)OCC(C)(C)CC1=C(O)C(=O)c2ccccc2C1=O` gave a pIC50 in the assay on KB of 4.45.
Still for that read-out and setting: with `CCC(C)C(=O)OCC(C)(C)CC1=C(O)C(=O)c2ccccc2C1=O` (configuration not stated) the figure was 5.33.
For `CCCC(C)C(=O)OCC(C)(C)CC1=C(O)C(=O)c2ccccc2C1=O` (configuration not stated), the inhibition entry in assay [1] is “Active”. In addition, the pIC50 with KB was 5.75.
Consider `CCCCCCCCCCCCCC(=O)OCC(C)(C)CC1=C(O)C(=O)c2ccccc2C1=O`, for which the negative-log IC50 (pIC50) with KB is 4.29.
Consider `CCCCCCCC(=O)NCC(C)(C)CC1=C(O)C(=O)c2ccccc2C1=O`, for which the negative-log IC50 (pIC50) was 4.73 with Vero and 4.61 in the assay on KB.
For `CCCCCCCCCCCCCCCC(=O)NCC(C)(C)CC1=C(O)C(=O)c2ccccc2C1=O`, the inhibition result in assay [2] and in assay [1] was “Active” throughout. The inhibition entry in assay [3] was “inactive”. Moreover, the values for the negative logarithm of the IC50 (pIC50) in the assay on Vero and in the assay on KB were 5.25 and 5.29, respectively.
In the assay on KB, `CC(C)C(=O)OCC(C)(C)CC1=C(O)C(=O)c2ccccc2C1=O` had a pIC50 of 4.84.
Take `CCCCCCCCCCCCCC(=O)NCC(C)(C)CC1=C(O)C(=O)c2ccccc2C1=O`: the pIC50 with Vero is 5.01; in the assay on KB, 4.60.
On the same counts, the results for `CCCCCCCCCCCC(=O)NCC(C)(C)CC1=C(O)C(=O)c2ccccc2C1=O` are 4.86 and 4.89.
On the same counts, the results for `CCCCCCCCCCC(=O)NCC(C)(C)CC1=C(O)C(=O)c2ccccc2C1=O` are 4.83 and 4.75.
On the same counts, the results for `CCCCCCC(=O)NCC(C)(C)CC1=C(O)C(=O)c2ccccc2C1=O` are 4.61 and 4.55.
Compound `CCCC(=O)OCC(C)(C)CC1=C(O)C(=O)c2ccccc2C1=O` had a pIC50 in the assay with KB of 4.37.
Still for that read-out and setting: the value for `CCCCCCCCCCCCCCCCCC(=O)OCC(C)(C)CC1=C(O)C(=O)c2ccccc2C1=O` was 4.12.
`CCCCCCCCCCCCCCCC(=O)OCC(C)(C)CC1=C(O)C(=O)c2ccccc2C1=O`: the inhibition result in assay [1] is “Active”. For the same compound, in the assay with KB, the pIC50 was 4.57.
`CCCCCCC(C)C(=O)OCC(C)(C)CC1=C(O)C(=O)c2ccccc2C1=O` (configuration not stated) gave a pIC50 with KB of 4.78.
